# Bioassay records: PubChem BioAssay, Sanford-Burnham Center for Chemical Genomics
# A selection: hits, their analogues and other compounds. The true share with any hit is near 1.5%.
# APJ ag: APJ receptor agonism; activation, % at 20 µM; CHO-K1 APJ PathHunter beta-arrestin, luminescence; 0% DMSO wells, 100% apelin; 330,000 compounds, 0.11% hits; AID 2520;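 active = activation more than six SD over the plate average, tested at 20 µM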
#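 Assay system: CHO-K1 cells stably expressing ProLink-tagged human APJ and arrestin–beta-gal acceptor. Compound dosing: 20 µM single point, 1% DMSO. Times: 16-18 h seeding, 90 min dark compound exposure, 60 min detection. Detection: beta-gal luminescence. Evaluation: APJ–arrestin association signal. Controls: negative DMSO alone, positive Apelin-13 at 10 nM.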
# EBI2 antag: blocks human EBI2 receptor beta-arrestin signaling; AID 651636; P32249; 360,000 compounds, 0.81% hits; inhibition, % at 5 µM; EBI2 beta-arrestin recruitment, luminescence, 7a,25-OHC stimulated; in the data active = inhibition above about 38%;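 also: enzyme fragment complementation signal reports receptor beta-arrestin coupling in cells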
# CXCR6 block: CXCR6 (human) receptor inhibition. O00574. CHO-K1 PathHunter CXCR6 beta-arrestin, luminescence. 360,000 compounds, 0.36% hits. inhibition, % at 20 µM; in the data active = inhibition above about 34%, passing the limit was not always enough;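 also: antagonist mode with CXCL16 agonist at 10 nM final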
# Target sequence (O00574 whole entry, looked up): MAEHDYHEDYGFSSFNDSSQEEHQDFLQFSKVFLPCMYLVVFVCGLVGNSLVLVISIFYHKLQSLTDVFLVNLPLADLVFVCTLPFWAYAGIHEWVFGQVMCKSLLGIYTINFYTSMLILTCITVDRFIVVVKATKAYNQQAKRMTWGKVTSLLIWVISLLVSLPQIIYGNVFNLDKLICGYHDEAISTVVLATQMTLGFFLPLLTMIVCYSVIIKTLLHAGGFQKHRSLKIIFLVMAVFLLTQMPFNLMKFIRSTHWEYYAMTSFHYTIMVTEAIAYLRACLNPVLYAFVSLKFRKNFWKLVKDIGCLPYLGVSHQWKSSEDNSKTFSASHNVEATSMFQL
# APJ antagonist: blocks the human apelin receptor APJ. CHO-K1 APJ beta-arrestin complementation, luminescence. inhibition, % at 20 µM. 330,000 compounds, 0.32% hits. AID 2521;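 active = inhibition above about 40% at 20 µM, limit read from the data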;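 also: cells challenged with 10 nM apelin-13 agonist together with compound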
# CCR6 antagonist: blocks CCL20-driven beta-arrestin recruitment at human CCR6; P51684; CHO-K1 CCR6 PathHunter beta-arrestin, luminescence, CCL20-stimulated; inhibition, % at 20 µM; 340,000 compounds, 0.49% hits; AID 493098;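 active = compounds whose inhibition of the agonist-driven luminescence signal at 20 µM reaches about 50%, limit read from the data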;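 also: cells stimulated with CCL20 at 14 nM final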
# APJ antag conf: APJ receptor antagonism confirmation | shares compounds with APJ antagonist | APJ beta-arrestin recruitment, luminescence, antagonist mode | inhibition, % at 20 µM | 950 compounds, 66% hits | AID 2766; in the data active = inhibition above about 50%
# A number is an active result; 0 = inactive; - = no result shown.
SMILES,APJ ag,EBI2 antag,CXCR6 block,APJ antagonist,CCR6 antagonist,APJ antag conf
CC1CN(S(=O)(=O)c2ccc(C(=O)N(CCCN(C)C)c3nc4c(Cl)cccc4s3)cc2)CC(C)O1 (stereo unspecified),0,0,0,0,0,-
Cn1c(=O)cc(SCC(=O)Nc2ccc3c(c2)OCO3)c2ccccc21,0,0,0,45,0,0
C=CCOc1c(Cl)cc(C(=S)N2CCCC2)cc1OCC,0,0,0,0,0,-
O=C(CN1c2ccccc2Sc2ccccc21)NNC(=S)Nc1ccc(Cl)cc1,0,0,0,51,0,70
COc1cc(/C=C2\SC(=S)N(C(Cc3ccccc3)C(=O)O)C2=O)ccc1O (stereo unspecified),0,0,0,48,0,82
O=C1NC[C@@H](CCCCN2C[C@H](Cc3ccc(O)cc3)N(CC3CCCCC3)C(=O)C2=O)N(Cc2ccccc2)C1=O,-,0,0,-,-,-
CCCCNC(=O)c1ccc2nc(CC)c(N(C)Cc3ccc(OC)cc3)n2c1,-,0,0,-,-,-
Cc1ccc(NC(=O)CN2C(=O)N/C(=C/c3ccc(C)o3)C2=O)cc1,0,0,0,42,0,0
Cc1ccc(C(=O)NN2C(=O)/C(=C/c3cn(C)c4ccccc34)SC2=S)cc1,-,0,0,-,0,-
COC(=O)[C@]12CCCCC=C1N(Cc1cccc3ccccc13)C(=O)[C@H](CC(=O)NCc1ccc(C)o1)C2,-,0,0,-,-,-
COc1cc(NS(=O)(=O)c2ccc(C)cc2)c2ncccc2c1,0,75,0,72,0,63
COc1cc(C=C2CN(C)C(=O)C2=O)ccc1O,-,0,0,-,-,-
NS(=O)(=O)c1ccc(N=Nc2ccc(O)c3ncccc23)cc1,0,0,48,49,64,87
Cc1ccc2c(c1)nnn2C1CCN(CC(=O)NCCc2nc3ccccc3[nH]2)CC1,0,0,0,41,57,60
COc1cccc(N=C2NC(=O)/C(=C/c3cc([N+](=O)[O-])ccc3O)S2)c1,0,0,0,41,0,52
COc1ccc(C2=NS(=O)(=O)N(C)C(C(=O)NCc3ccc4c(c3)OCO4)=C2)cc1OC,0,0,0,0,0,-
N#CC(c1ccc(Cl)cc1)c1ccc2c(C(F)(F)F)cc(C(F)(F)F)nc2n1 (stereo unspecified),0,0,45,47,56,76
CCOC(=O)C1CCCN(C(=O)c2cc3cc(F)ccc3[nH]2)C1 (stereo unspecified),0,0,0,0,0,-
Oc1ccc(N=Nc2ccc3c(c2)OCCO3)c2ncccc12,0,0,0,53,54,89
Cc1ccc(C(=O)COC(=O)c2ccncc2)cc1[N+](=O)[O-],0,0,0,46,0,70
COc1ccc(C(=O)O/N=C(\N)Cc2ccc(Cl)c(Cl)c2)cc1OC,0,0,0,0,0,-
C=CC[C@@H](CC(=O)N(CCO)Cc1ccccc1)C(=O)NC[C@@H](OC(=O)[C@@H](CC=C)Cc1ccc(F)cc1)c1ccccc1,0,0,0,0,0,-
CCN1CCN(CC(=O)N2N=C(c3cccs3)CC2c2ccc(OC)c(OC)c2)C(=O)C1=O (stereo unspecified),0,0,0,0,0,-
COc1ccc(C(=O)Nc2ccc3c(c2)OCO3)cc1S(=O)(=O)N1CCOCC1,-,0,0,-,-,-
Cc1ccc(S(=O)(=O)Nc2cccc3cccnc23)cc1,0,0,70,76,86,96
SMILES,APJ ag,EBI2 antag,CXCR6 block,APJ antagonist,CCR6 antagonist,APJ antag conf
CCOC(=O)c1ccc(S(=O)(=O)NNC(=O)c2cccc(N(C)C)c2)cc1,0,0,0,50,0,0
CC(NC(=O)CN1C(=O)NC2(CCCC2)C1=O)c1ccc(Cl)cc1Cl (stereo unspecified),0,0,0,0,0,-
O=C1c2ccccc2-c2nnc(-c3ccccc3)cc21,0,70,0,53,56,143
Nc1nc(-c2ccc(Cl)cc2)c(N=Nc2ccc(S(=O)(=O)N3CCOCC3)cc2)s1,0,0,51,49,71,89
O=C1ON=C(c2ccccc2)/C1=C/c1ccc(O)c(O)c1,0,0,0,42,0,68
O=c1cc2oc3cc(O)c(O)cc3c(-c3ccccc3[N+](=O)[O-])c-2cc1O,0,0,58,61,78,105
CC([NH2+][O-])C(C)(C)NO (stereo unspecified),0,0,0,47,51,0
CCc1ccc2c(c1)C1(NN=C(c3cccc4ccccc34)S1)C(=O)N2 (stereo unspecified),0,0,0,42,-,0
Cc1cc(C)c2c(=O)n(CC(=O)Nc3cccc(F)c3)sc2n1,0,0,0,0,0,-
CN(C)c1ccc(N=Nc2ccc(C(=O)O)cc2)cc1,0,0,0,0,0,-
COc1cc(/C=C2\SC(=S)N(Nc3ccccc3)C2=O)ccc1O,0,0,51,56,74,97
O=C(C(=O)N1CCN(c2cccc(Cl)c2)CC1)c1c[nH]c2ccccc12,0,0,0,0,0,-
Cc1ccc(-c2csc3ncnc(NCCC(=O)O)c23)cc1C,0,0,0,0,0,-
CCOC(=O)[C@]12CCCC=C1N(Cc1ccc(Cl)cc1Cl)C(=O)[C@H](CC(=O)NCC1CCCCC1)C2,-,0,0,-,-,-
Cc1ccc(S(=O)(=O)N/N=C/c2ccc3nccnc3c2)cc1,0,0,0,58,56,88
COc1ccccc1-n1c(SCC(=O)NC(C)(C)C)nc(O)cc1=O,0,0,0,0,0,-
CC1(C(=O)NS(=O)(=O)c2cccs2)CCN1C(=O)C1CCCCC1 (stereo unspecified),-,0,0,-,-,-
O=C(c1ccco1)C(O)c1ccco1 (stereo unspecified),0,0,0,52,58,98
COc1ccc(Cl)cc1C(=O)NNC(=S)NC(=O)c1ccc(F)c(F)c1,0,0,0,40,0,0
NC(=O)c1sc2nc(-c3ccccc3)c3c(c2c1N)CCCC3,0,0,0,47,0,0
OCC1OC(n2cnc3c(N4CCCCC4)ncnc32)C(O)C1O (stereo unspecified),-,0,0,-,0,-
Cc1cccc(N=Nc2ccc(O)c3ncccc23)c1,0,0,0,42,0,83
CC(C)(C)C1CCC(=NNC(=O)C2COc3ccccc3O2)CC1 (stereo unspecified),0,0,0,0,0,-
Cc1cccc(N2CC(C(=O)NCc3ccco3)CC2=O)c1C (stereo unspecified),0,0,0,0,0,-
Cc1cccc(C(=O)NCC(=O)NCC2COc3ccccc3O2)c1 (stereo unspecified),0,0,0,0,0,-
Cc1ccc(S(=O)(=O)CCC(=O)OCC(=O)c2ccc(F)cc2)cc1,0,0,0,0,0,-
